Measured values of several laboratories.
Lines come from different studies, so protocols differ.
CDK7: Cyclin-dependent kinase 7 (CDK7, Homo sapiens, UniProt P50613)

| Structure (SMILES) | target | effect on | mode | method | tested at | endpoint | result |
| --- | --- | --- | --- | --- | --- | --- | --- |
| CC(C)S(=O)(=O)c1ccc2nccc(Nc3ccc4sc(C5CCCC5)nc4c3)c2c1 | Cyclin-dependent kinase 7, with cyclin H (CDK7, Homo sapiens, UniProt P50613) | enzyme activity | inhibitor |  | 1 µM | activity vs control | 106% |
| CCCCC(=O)Nc1ccc(-c2ccc3ncn(CCC)c(=O)c3c2)cn1 | CDK7 | binding |  | competition with immobilised ligand | 0.5 µM | remaining binding | 83% |
| C=CC(=O)N1CCC([C@@H]2CCNc3c(C(N)=O)c(-c4ccc(Oc5ccccc5)cc4)nn32)CC1 | CDK7 | enzyme activity | inhibitor |  | 1 µM | inhibition | 21% |
| C1=C/COCc2cc(ccc2OCCN2CCCC2)Nc2nccc(n2)-c2cccc(c2)COC/1 | CDK7 | binding |  |  | 0.1 µM | remaining binding | 21% |
| C[C@]1(O)CCCN(c2nc(Nc3ccc(S(=O)(=O)N[C@H]4CC[C@H](CN5CCN(c6ccc(C7CCC(=O)NC7=O)cc6F)CC5)CC4)cc3Cl)ncc2C(F)(F)F)C1 (some centres unmarked) | CDK7 | binding |  | competition with immobilised ligand | 1 µM | remaining binding | 100% |
| N#Cc1ccc(NC(=O)Nc2ccccc2)cc1 | CDK7 | cell-free assay |  | competition with immobilised ligand | 25 µM | remaining binding | 94% |
| Cc1ccc(NC(=O)c2ccnc(C(F)(F)F)c2)cc1-c1cc(OCCO)nc(N2CCOCC2)c1 | CDK7 | binding |  | competition with immobilised ligand | 1 µM | remaining binding | 98% |
| CNS(=O)(=O)c1ccc(Nc2ncc(C(F)(F)F)c(N3CCC[C@](C)(O)C3)n2)c(C)c1 | CDK7 | binding |  | competition with immobilised ligand | 1 µM | remaining binding | 83% |
| CN1CCN(C(=O)c2ccc(NC(=O)Nc3ccc(N(C)c4ccnc(Nc5ccc(CS(C)(=O)=O)cc5)n4)cc3)cc2)CC1 | CDK7 | binding |  | competition with immobilised ligand | 1 µM | remaining binding | 61% |
| C=CC(=O)N1CCC[C@@H](n2nc(-c3ccc(Oc4ccccc4)cc3)c3c(N)ncnc32)C1 | CDK7 | enzyme activity | inhibitor |  | 1 µM | inhibition | 28% |
| COc1ccc2oc(-c3ccc4nc(N)oc4c3)c/c(=N\c3ccccc3NC(=O)CCN)c2c1 | CDK7 | binding |  |  | 1 µM | remaining binding | 97% |
